Compound activity as filed in PubChem.
TIM10 inh: growth inhibitors of isogenic TIM10 control yeast, primary screen, counter-screen for tim10-1 yeast inhibitor project, luminescence, uHTS. S. cerevisiae TIM10 strain growth, BacTiter-Glo luminescence, 24 h. inhibition, % at 10 µM. hit rate 1.4% among 330,000;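 active = inhibition of 40% or more at the single tested concentration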;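 note: wild-type TIM10 isogenic control strain grown at permissive 25 °C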
tim10-1 inh: growth inhibitors of tim10-1 mutant yeast, primary screen, luminescence, uHTS | hit rate 2.2% among 330,000 | AID 463190, 2010 | S. cerevisiae tim10-1 ts strain growth, BacTiter-Glo, 24 h | inhibition, % at 20 µM;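 active = inhibition of at least 40%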;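 note: mutant grown at 25 °C; 0% = DMSO wells with yeast and 100% = wells holding no yeast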
CHOP UPR activ: activators of apoptotic CHOP UPR arm, primary screen, cell-based, CHO-CHOP luciferase reporter, luminescence, uHTS | UPR activation; percent of tunicamycin response over DMSO baseline | activation, % at 10 µM | hit rate 0.34% among 330,000;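 active = at 10 µM dose, activation of 40% or more, normalized to positive control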;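 note: 100% = tunicamycin at 10 µg/mL and 0% = DMSO alone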
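Test system: CHO CHOP reporter cells. Input: 500 CHO-CHOP cells per well. Medium: F12 with 10% FBS. Technique: luciferase luminescence. Measure: percent activation relative to tunicamycin control. Dosing: 10 µM compound, 0.5% DMSO. Timing: 16-18 h cell attachment, then 6 h compound exposure, 37 °C.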
tim23-1 inh: growth inhibitors of tim23-1 mutant yeast, primary screen, luminescence, uHTS. S. cerevisiae tim23-1 growth, BacTiter-Glo luminescence, 24 h. inhibition, % at 20 µM. hit rate 1.3% among 330,000. AID 463212, 2010;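 active = growth inhibition of the mutant yeast at or above 50%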;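 note: temperature-sensitive mutant grown at 25 °C; plate controls were DMSO-treated mutant yeast for no effect and medium wells lacking yeast for full effect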
UPR XBP1 act: activators of adaptive XBP1 UPR arm, primary screen, cell-based, CHO-XBP1 luciferase reporter, luminescence, uHTS; IRE1-XBP1 UPR activation; percent of tunicamycin response, DMSO as zero; activation, % at 20 µM; hit rate 0.33% among 330,000; AID 463104, 2010;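 active = versus positive control, 20 µM dose yields 30% or more activation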;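 note: 100% = tunicamycin at 10 µg/mL and 0% = DMSO only wells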
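incubation = overnight seeding at 37 °C, 6 h compound treatment at 37 °C | assay system = CHO-XBP1 cells stably carrying IRE1-XBP1-driven luciferase reporter | input = 1000 cells per well | detection = luciferase luminescence | dosing = single point, 20 µM final compound, 1% DMSO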
tim10-1 conf: growth inhibitors of tim10-1 mutant yeast, confirmation, single concentration, luminescence, S. cerevisiae | shares compounds with tim10-1 inh | S. cerevisiae tim10-1 ts strain growth, BacTiter-Glo, 24 h | inhibition, % at 20 µM | hit rate 56% among 7,400;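 active = inhibition of yeast growth at or above a set limit in either of two repeat tests at 20 µM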;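 note: tim10-1 mutant grown at permissive 25 °C to find synthetic lethal compounds; 0% = DMSO yeast wells and 100% = medium wells without yeast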
Active calls of the source: *; x = no result shown; ! = not active in a repeat. A selection: hits, their analogues and other compounds. The true share with any hit is near 3.9%.

SMILES | TIM10 inh | tim10-1 inh | CHOP UPR activ | tim23-1 inh | UPR XBP1 act | tim10-1 conf
CN(C)CC/C=C1/c2ccccc2Sc2ccc(Cl)cc21 | 20 | 41*! | -1 | -19 | -2 | 27
COc1ccc(Cl)cc1NC(=S)NCc1ccco1 | 20 | 55* | -2 | 35 | -2 | 36*
N=C1C(c2nc3ccccc3c(=O)[nH]2)=C(O)CN1CCO | 1 | 22 | 0 | 42 | -2 | x
Cc1ccc2nc(N(CCN3CCOCC3)C(=O)CCS(=O)(=O)c3ccccc3)sc2c1 | 6 | 14 | 5 | 16 | -3 | x
N#Cc1cccc(NC(=O)Cn2cnc(S(=O)(=O)N3CCCCC3)c2)c1 | -10 | 10 | 1 | 7 | -6 | x
Cc1ccc(NC(=O)c2cccc3c2C(=O)N(C2CCCCC2)C3)c(Cl)c1 | 6 | 40 | 3 | 37 | -2 | x
Cc1ccc(NC(=O)C(C)N2CCN(C)CC2)cc1S(=O)(=O)N1CCOCC1 (stereo not drawn) | 2 | -15 | 1 | -7 | -4 | x
OC(c1cccc(OCc2ccccc2)c1)c1nnc(-c2ccccc2)o1 (stereo not drawn) | 16 | 44* | 2 | 17 | 1 | 28
CC/C(=N\Nc1ccccc1[N+](=O)[O-])c1ccc(O)cc1 | 40 | 57* | 2 | 38 | -1 | 39*
CCCC(C)C(=O)Nc1nc(C)c(-c2csc(Nc3ccccc3OC)n2)s1 (stereo not drawn) | 15 | 31 | 2 | 27 | -2 | x
CSCC(C)N1CCC(CCC(=O)NC2CC2)CC1 (stereo not drawn) | 4 | 13 | -1 | 10 | -3 | x
CN1CCN(C(c2ccc(C(F)(F)F)cc2)c2ccc3cccnc3c2O)CC1 (stereo not drawn) | 10 | 36 | 4 | 49 | 19 | x
CCn1c(C)nnc1SCC(=O)NC1CCCC1 | 3 | -9 | 2 | 2 | -1 | x
CCCOc1ccccc1OCC(=O)Nc1ccc(S(=O)(=O)N2CCCCC2)cc1 | 7 | 41* | 0 | 31 | 0 | 32*
Cc1ccc(-n2c(Cc3cccn3C)nnc2SCC(=O)N2CCc3ccccc32)cc1 | 33 | 43* | 0 | 35 | -3 | 22
Nc1nc(-c2ccccc2)cs1 | 2 | 4 | 2 | 15 | 0 | x
O=C(CCl)N1CCN(S(=O)(=O)Cc2ccccc2)CC1 | 18 | 43* | 13 | 29 | -8 | 20
O=C(Nn1c(COc2ccccc2)nc2ccccc2c1=O)C(Cl)(Cl)Cl | 28 | 40* | -1 | 31 | 3 | 32*
O=c1[nH]c(N/N=C\c2ccc3c(c2)OCO3)nc2ccccc12 | 19 | 40* | 3 | 17 | 3 | 22
CC(C)(C)C1CCc2onc(C(=O)Nc3cnn(Cc4ccc(F)cc4)c3)c2C1 (stereo not drawn) | 4 | 14 | 3 | 2 | 4 | x
O=C(/C=C/c1cccs1)c1ccc(N2CCOCC2)cc1 | -10 | -4 | -6 | 10 | -10 | x
CCCc1ccc(-c2cc(C(=O)N/N=C/c3ccc([N+](=O)[O-])o3)c3ccccc3n2)cc1 | 31 | 44* | 3 | 46 | 0 | 49*
O=C(Nc1ccccc1C(=O)N/N=C/c1ccco1)c1ccccc1 | 12 | 41* | 6 | 24 | -2 | 26
Cc1cc(NC(=O)c2noc3c2CCCC3)nn1Cc1ccc(Cl)cc1 | 17 | 45* | 0 | 27 | 1 | 22
CN(C)CCN1C(=O)C2C(C(=O)Nc3cc(Cl)cc(Cl)c3)C3C=CC2(O3)C1C(=O)NC1CCCCC1 (stereo not drawn) | -7 | 12 | 0 | 18 | -3 | x
